From PubChem BioAssay
Rows were chosen to be rich in hits. Some 4.1% of all compounds tested hit in one or more screens of this group.
KCNQ1 inh = inhibitors of human KCNQ1 channel, primary screen, cell-based, thallium flux, high-throughput; Potassium voltage-gated channel subfamily KQT member 1 (Homo sapiens), P51787; CHO-K1 KCNQ1, FluxOR thallium flux fluorescence; hits give high values; B-score at 10 µM; hit rate 1.3% among 310,000;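 active means compounds whose thallium flux B-score, printed positive for inhibition, exceeds three library SD while starting fluorescence stays within three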;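 further: channel opened by potassium depolarization with thallium stimulus after 20 min compound exposure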
KCC2 mod = KCC2 cotransporter modulators, thallium flux, primary screen, cell-based, HEK293 KCC2, FluoZin-2 fluorescence, MLSMR. Solute carrier family 12 member 5 (Homo sapiens), Q9H2X9. KCC2 cells, thallium flux FluoZin-2 fluorescence. B-score of Tl+ flux slope (higher = more flux/activation; lower = inhibition) at 10 µM. hit rate 2.2% among 190,000. AID 1456, 2008;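 active means thallium flux slope and its plate-corrected score both differing from the plate sample mean at a set confidence after two filtering rounds, in either direction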;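 further: slope of fluorescence scaled to starting intensity during 10 to 20 s after thallium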
KCNK3 inh = human KCNK3 channel inhibitors, primary screen, CHO cells, FluxOR thallium flux, B-score | Potassium channel subfamily K member 3 (Homo sapiens), O14649 | FluxOR fluorescence; hits give low values | B-score at 10 µM | hit rate 0.84% among 340,000;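 active means B-score under library mean minus 4 SD, starting fluorescence ratio at most library mean plus 5 SD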;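 further: more negative B-score means stronger inhibition of thallium flux through KCNK3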
Target sequence (O14649 whole entry, looked up): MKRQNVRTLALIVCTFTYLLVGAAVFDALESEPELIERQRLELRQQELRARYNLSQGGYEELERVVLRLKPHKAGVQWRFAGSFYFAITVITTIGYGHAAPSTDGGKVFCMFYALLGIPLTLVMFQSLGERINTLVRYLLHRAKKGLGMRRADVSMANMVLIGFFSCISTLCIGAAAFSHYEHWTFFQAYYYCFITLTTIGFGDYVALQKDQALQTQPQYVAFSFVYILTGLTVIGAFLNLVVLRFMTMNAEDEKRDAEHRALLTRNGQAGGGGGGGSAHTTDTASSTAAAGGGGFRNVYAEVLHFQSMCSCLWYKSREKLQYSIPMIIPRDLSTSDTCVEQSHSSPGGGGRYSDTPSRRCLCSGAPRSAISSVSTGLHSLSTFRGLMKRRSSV
KCNK9 block = KCNK9 potassium channel inhibitors, primary screen, HEK293 cells, thallium flux. hit rate 1.2% among 310,000. AID 488922, 2010. B-score at 10 µM. FluxOR thallium flux fluorescence; hits give low values. Potassium channel subfamily K member 9 (Homo sapiens), Q9NPC2;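 active means ratio B-score over 3 SD below the library mean, with starting fluorescence within 5 SD of its mean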;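 further: negative B-score means less thallium flux so channel inhibition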
Target sequence (Q9NPC2 whole entry, looked up): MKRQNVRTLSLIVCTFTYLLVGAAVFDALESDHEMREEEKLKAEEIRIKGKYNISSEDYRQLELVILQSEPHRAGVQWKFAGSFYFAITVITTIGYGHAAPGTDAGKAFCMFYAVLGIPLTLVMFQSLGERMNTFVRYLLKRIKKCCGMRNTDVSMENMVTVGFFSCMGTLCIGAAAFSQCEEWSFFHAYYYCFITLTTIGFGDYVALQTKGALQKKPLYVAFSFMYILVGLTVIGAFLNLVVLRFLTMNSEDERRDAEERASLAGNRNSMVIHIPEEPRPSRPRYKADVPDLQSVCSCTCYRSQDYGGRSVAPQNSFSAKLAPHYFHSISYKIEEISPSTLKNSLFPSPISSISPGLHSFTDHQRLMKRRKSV
KCNQ1 pot = potentiators or activators of KCNQ1 channel, primary screen, cell-based, thallium flux, high-throughput; Potassium voltage-gated channel subfamily KQT member 1 (Homo sapiens), P51787; CHO-K1 KCNQ1, thallium flux FluxOR fluorescence; hits give high values; B-score at 10 µM; hit rate 0.35% among 310,000; AID 2648, 2010;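 active means fluorescence ratio B-score, a plate-corrected score, at least three library SD, with initial intensity B-score within 5 SD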
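assay system = CHO-K1 cells stably expressing KCNQ1 | medium = assay buffer, equal DMSO in all wells | timing = 37 °C overnight plating, 90-min dark dye load, 20-min compound pretreatment | measured by = kinetic FluxOR thallium fluorescence, 10-s 1-Hz baseline, 110-s post-stimulus read | measure = fluorescence change relative to baseline, converted to B score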
hERG protect = hERG rescue from dofetilide block, primary screen, cell-based, CHO-hERG, FluxOR thallium flux, dofetilide IC70; Voltage-gated inwardly rectifying potassium channel KCNH2 (Homo sapiens), Q12809; dofetilide IC70 present; activation (rescue from dofetilide block), less the hit threshold, % at 10 µM; hit rate 0.51% among 310,000; AID 1511, 2009;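 active means activation above the mean of controls blocked by dofetilide plus 5 SD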;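 further: thallium influx through hERG after potassium depolarization seen as dye fluorescence rise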
KCC2 secondary = KCC2 modulators in sodium-free buffer, confirmation, cell-based, HEK293 KCC2, thallium flux, secondary assay; hit rate 15% among 3,700; normalised thallium flux (F/F0 slope) at 10 µM; shares compounds with KCC2 mod; FluoZin2 fluorescence; hits give high values;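 active means thallium flux slope above the same plate's solvent-only control mean plus 3 SD; inconclusive means the two replicate wells disagree; inactive means no significant difference from solvent-only control wells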
KCC2 bumet counter = thallium flux persisting under bumetanide in KCC2 cells, confirmation, counter-screen for KCC2 modulator project, cell-based, HEK293 KCC2, FluoZin2, secondary assay 3; shares compounds with KCC2 mod; normalized thallium flux at 10 µM; AID 1714, 2009; hit rate 49% among 3,700; HEK293-KCC2 + bumetanide/ouabain; hits give high values;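 active means thallium entry rate above the same plate's blocked-transporter control wells by more than 3 SD; inconclusive means the two repeat wells disagree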;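 further: raw slope of fluorescence over initial fluorescence between 10 and 20 s after thallium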
KCC2 secondary2 = KCC2 modulators without ouabain present, confirmation, cell-based, HEK293 KCC2, thallium flux, FluoZin2, secondary assay 2. shares compounds with KCC2 mod. thallium flux FluoZin2 fluorescence; actives lie on both sides; F/F0 rise rate, 10–20 s post-thallium. normalized thallium flux at 10 µM. hit rate 23% among 3,700. AID 1715, 2009;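 active means thallium flux slope more than 3 SD above or below the plate's solvent-only control mean, mostly below; inconclusive means the two repeat wells disagreed; inactive means no significant shift from solvent-only controls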
HEK counter1 = thallium flux modulation in parental HEK cells, confirmation, counter-screen for KCC2 modulator project, cell-based, counterscreen 1; HEK293 parental cells, thallium flux FluoZin2, ouabain; baseline-ratio fluorescence slope, 10–20 s after thallium; AID 1716, 2009; shares compounds with KCC2 mod; hit rate 46% among 3,700; thallium flux rate (normalised fluorescence) at 10 µM;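 active means thallium flux rate significantly above the same plate's solvent-only control wells, beyond their mean plus 3 SD; inconclusive means the two replicate wells gave conflicting results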
KCC2 ouabain = KCC2 inhibitors and activators, ouabain retest, confirmation, HEK-KCC2 cells; HEK293-KCC2, thallium flux FluoZin2 fluorescence; bidirectional: low = inhibitor, high = activator; AID 1717, 2009; raw Tl+ flux slope (below DMSO = inhibition, above = activation) at 10 µM; shares compounds with KCC2 mod; hit rate 48% among 3,700;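 active means thallium flux slope beyond 3 SD from same-plate DMSO control mean in most replicates, usually higher, sometimes lower; inconclusive means repeat tests gave conflicting results; inactive means no significant difference from controls in most replicates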;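 further: slope of initial-normalized fluorescence between seconds 10 and 20 after thallium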
HEK counter2 = native HEK Tl+ uptake effects, second counter-screen – HEK cells, counterscreen 2, counter-screen for KCC2 modulator project, confirmation; shares compounds with KCC2 mod; HEK293 parental, thallium flux FluoZin-2 fluorescence slope; thallium flux slope at 10 µM; hit rate 33% among 3,700; AID 1718, 2009;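 active means thallium flux slope above the same plate's solvent-control mean plus 3 SD in both duplicate wells; inconclusive means duplicate wells that disagreed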;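 further: run without ouabain in cells lacking the KCC2 cotransporter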
A number is an active result; i = inactive; ? = inconclusive; nt = no result shown.

SMILES	KCNQ1 inh	KCC2 mod	KCNK3 inh	KCNK9 block	KCNQ1 pot	hERG protect	KCC2 secondary	KCC2 bumet counter	KCC2 secondary2	HEK counter1	KCC2 ouabain	HEK counter2
CCCn1c(N)c(C(=O)CSc2nnc(Cc3ccccc3)o2)c(=O)n(C)c1=O	i	-8.8	i	i	i	i	i	i	0.02	i	0.015	i
S=C1NC2(CCCCCC2)N=C1c1ccccc1	i	4.6	i	i	i	i	i	0.016	i	?	?	i
COc1ccc(C(=O)Nc2ccccc2C(N)=O)cc1	i	nt	i	i	i	i	nt	nt	nt	nt	nt	nt
O=C(NC(=O)c1ccccc1Cl)C(=O)Nc1ccc(Cl)cc1	i	nt	i	i	i	i	nt	nt	nt	nt	nt	nt
COc1ccc(CCN(C(=S)Nc2ccccc2)C2CC(=O)N(c3ccccc3)C2=O)cc1 (stereo not drawn)	i	i	i	i	i	i	nt	nt	nt	nt	nt	nt
CN(C)c1cccc(C(=O)OCC(=O)Nc2ccccc2-c2ccccc2)c1	i	i	i	i	i	i	nt	nt	nt	nt	nt	nt
CCOC(=O)c1c(C)[nH]c(C)c1C(=O)CSc1nc2ccccc2c(=O)n1-c1ccc(CC)cc1	i	4	i	i	i	i	i	0.015	i	?	i	?
COC(=O)CCN(C(=O)c1ccc(OC(C)=O)cc1)c1ccccn1	i	-3.8	i	i	i	i	i	i	i	i	i	i
Cc1ccc(NC(=S)N/C(=N/S(=O)(=O)c2ccccc2)c2ccccc2)cc1	i	nt	i	i	i	i	0.02	0.03	0.038	0.024	0.031	0.026
COc1ccc(CCNc2oc(COc3ccccc3)nc2C#N)cc1	i	nt	i	i	i	i	i	i	i	?	?	i
NC(=O)c1c(NC(=O)C(=O)NCCCN2CCOCC2)sc2c1CCCC2	i	nt	i	i	i	i	nt	nt	nt	nt	nt	nt
Cc1nc(N2CCN(Cc3ccccc3)CC2)nc2c1C(=O)CCC2	i	-2.9	i	i	i	i	i	i	?	i	0.015	i
COc1ccc(NC(=O)CN2C(=O)COc3ccc(C)cc32)c(OC)c1	i	nt	i	i	i	i	nt	nt	nt	nt	nt	nt
CCOC(=O)NNC(=O)CCn1c2c(c3ccccc31)CCCC2	i	i	i	i	i	i	nt	nt	nt	nt	nt	nt
N#Cc1nc(COc2ccccc2Cl)oc1NCc1cccnc1	i	-3	i	i	i	i	i	i	i	i	0.022	i
O=C(NCc1ccco1)c1nc2c(nnn2Cc2ccccc2Cl)c(=O)[nH]1	i	-3.3	i	i	i	i	i	i	i	?	0.014	i
CC(C)c1onc(C(=O)N(C)Cc2ccccc2)c1[N+](=O)[O-]	i	i	i	i	i	i	nt	nt	nt	nt	nt	nt
Cc1cc(N2CCC(C)CC2)c(F)cc1[N+](=O)[O-]	i	nt	i	i	i	i	nt	nt	nt	nt	nt	nt
CC(=O)Nc1ccc(S(=O)(=O)N(Cc2ccccc2)c2ccccn2)cc1	i	nt	i	i	i	i	nt	nt	nt	nt	nt	nt
O=C(NNc1nc2c(F)cccc2s1)C1COc2ccccc2O1 (stereo not drawn)	i	10	i	i	i	i	i	0.037	0.047	0.035	0.038	0.03
COc1ccc(N(CC(=O)Nc2cccc(C)c2C)S(=O)(=O)c2c(C)n[nH]c2C)cc1	i	nt	i	i	i	i	i	i	0.024	i	i	i
Cc1nonc1NC(=O)CSc1cn[nH]n1	i	nt	i	i	i	i	nt	nt	nt	nt	nt	nt
CCOC(=O)c1sc(NC(=S)NC(=O)c2ccccc2)nc1C	i	54	i	i	23	24	i	0.089	0.071	0.063	0.081	0.055
Cc1n[nH]c(C)c1S(=O)(=O)N(CC(=O)Nc1ccc2c(c1)OCCO2)c1ccc(C(C)C)cc1	i	-5.1	i	i	i	i	?	?	i	i	0.016	i
CN(c1ccccc1)S(=O)(=O)c1ccc(Cl)c(C(=O)NCc2ccco2)c1	nt	nt	i	nt	nt	nt	nt	nt	nt	nt	nt	nt
SMILES	KCNQ1 inh	KCC2 mod	KCNK3 inh	KCNK9 block	KCNQ1 pot	hERG protect	KCC2 secondary	KCC2 bumet counter	KCC2 secondary2	HEK counter1	KCC2 ouabain	HEK counter2
CCCC(C)NC(C)C(=O)NC1CCCC1 (stereo not drawn)	i	i	i	i	i	i	nt	nt	nt	nt	nt	nt
c1ccc(-n2c(-c3ccncc3)nnc2-c2ccco2)cc1	i	nt	i	i	i	i	i	i	i	i	i	i
Cc1ccccc1NCC(=O)N/N=C/c1ccc([N+](=O)[O-])cc1	i	-5.8	i	i	i	i	i	i	?	i	i	i
CC1=C(C(=O)Nc2ccccc2)C(c2ccco2)C(C#N)=C(SCc2ccccc2)N1 (stereo not drawn)	11	nt	nt	i	i	i	i	i	i	i	i	i
CC(C)N1CC(C(=O)Nc2ccc(Cl)c(Cl)c2)CC1=O (stereo not drawn)	i	nt	i	i	i	i	nt	nt	nt	nt	nt	nt
COc1nc2ccccc2nc1N1CCN(Cc2ccc3c(c2)OCO3)CC1	i	nt	i	i	i	i	nt	nt	nt	nt	nt	nt
